Reference: ChEMBL document CHEMBL3046428, “Isolation, characterization and antifungal activity of major constituents of the Himalayan lichen Parmelia reticulata Tayl” (2011)
Values after ≈ are worked out from the molar mass of the structure shown.

What was measured:
Format in all cases: functional
[1] = system: Rhizoctonia solani; assay: Antifungal activity against Rhizoctonia solani assessed as growth inhibition at 62.5 ug/ml by poisoned food technique
Summary of the method: (§1)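 Poisoned-food assay on PDA. Test material was diluted in acetone and mixed into molten medium at final 250, 125 or 62.5 μg/mL, with 1 mL acetone as control. Plates received a 5 mm mycelial disc from the front of a 2-week-old colony and were incubated at 28 °C until control growth was nearly complete. Colony diameter was measured, giving %I = (C−T)/C×100. Mean ± SD of four replicates.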

[2] = system: Pythium aphanidermatum; assay: Antifungal activity against Pythium aphanidermatum assessed as growth inhibition at 250 ug/ml by poisoned food technique; summary of the method: as §1
[3] = system: Fusarium udum; assay: Antifungal activity against Fusarium udum assessed as growth inhibition at 125 ug/ml by poisoned food technique; summary of the method: as §1
[4] = system: Globisporangium debaryanum; assay: Antifungal activity against Pythium debaryanum assessed as growth inhibition by poisoned food technique; conditions: read-out: ED50 (the source's name)
Summary of the method: (§2)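 ED50 from poisoned-food growth inhibition on PDA at 250, 125 and 62.5 μg/mL in medium, with an acetone control. Plates were inoculated with a 5 mm mycelial disc, incubated at 28 °C, and colony diameter was measured in quadruplicate. Percent inhibition was corrected by Abbott's formula, using a correction factor from the 9 cm dish diameter, and ED50 (μg/mL) was derived by probit analysis.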

[5] = system: Athelia rolfsii; assay: Antifungal activity against Athelia rolfsii assessed as growth inhibition at 250 ug/ml by poisoned food technique; conditions: Agroathelia rolfsii; summary of the method: as §1
[6] = system: Fusarium udum; assay: Antifungal activity against Fusarium udum assessed as growth inhibition at 62.5 ug/ml by poisoned food technique; summary of the method: as §1
[7] = system: Macrophomina phaseolina; assay: Antifungal activity against Rhizoctonia bataticola assessed as growth inhibition at 125 ug/ml by poisoned food technique; summary of the method: as §1
[8] = system: Athelia rolfsii; assay: Antifungal activity against Athelia rolfsii assessed as growth inhibition at 125 ug/ml by poisoned food technique; conditions: Agroathelia rolfsii; summary of the method: as §1
[9] = system: Macrophomina phaseolina; assay: Antifungal activity against Rhizoctonia bataticola assessed as growth inhibition by poisoned food technique; conditions: read-out: ED50 (the source's name); summary of the method: as §2
[10] = system: Macrophomina phaseolina; assay: Antifungal activity against Rhizoctonia bataticola assessed as growth inhibition at 250 ug/ml by poisoned food technique; summary of the method: as §1
[11] = system: Globisporangium debaryanum; assay: Antifungal activity against Pythium debaryanum assessed as growth inhibition at 125 ug/ml by poisoned food technique; summary of the method: as §1
[12] = system: Pythium aphanidermatum; assay: Antifungal activity against Pythium aphanidermatum assessed as growth inhibition at 125 ug/ml by poisoned food technique; summary of the method: as §1
[13] = system: Rhizoctonia solani; assay: Antifungal activity against Rhizoctonia solani assessed as growth inhibition at 250 ug/ml by poisoned food technique; summary of the method: as §1
[14] = system: Athelia rolfsii; assay: Antifungal activity against Athelia rolfsii assessed as growth inhibition at 62.5 ug/ml by poisoned food technique; conditions: Agroathelia rolfsii; summary of the method: as §1
[15] = system: Pythium aphanidermatum; assay: Antifungal activity against Pythium aphanidermatum assessed as growth inhibition by poisoned food technique; conditions: read-out: ED50 (the source's name); summary of the method: as §2
[16] = system: Fusarium udum; assay: Antifungal activity against Fusarium udum assessed as growth inhibition by poisoned food technique; conditions: read-out: ED50 (the source's name); summary of the method: as §2
[17] = system: Fusarium udum; assay: Antifungal activity against Fusarium udum assessed as growth inhibition at 250 ug/ml by poisoned food technique; summary of the method: as §1
[18] = system: Rhizoctonia solani; assay: Antifungal activity against Rhizoctonia solani assessed as growth inhibition at 125 ug/ml by poisoned food technique; summary of the method: as §1
[19] = system: Macrophomina phaseolina; assay: Antifungal activity against Rhizoctonia bataticola assessed as growth inhibition at 62.5 ug/ml by poisoned food technique; summary of the method: as §1
[20] = system: Globisporangium debaryanum; assay: Antifungal activity against Pythium debaryanum assessed as growth inhibition at 250 ug/ml by poisoned food technique; summary of the method: as §1
[21] = system: Rhizoctonia solani; assay: Antifungal activity against Rhizoctonia solani assessed as growth inhibition by poisoned food technique; conditions: read-out: ED50 (the source's name); summary of the method: as §2
[22] = system: Pythium aphanidermatum; assay: Antifungal activity against Pythium aphanidermatum assessed as growth inhibition at 62.5 ug/ml by poisoned food technique; summary of the method: as §1
[23] = system: Globisporangium debaryanum; assay: Antifungal activity against Pythium debaryanum assessed as growth inhibition at 62.5 ug/ml by poisoned food technique; summary of the method: as §1
[24] = system: Athelia rolfsii; assay: Antifungal activity against Athelia rolfsii assessed as growth inhibition by poisoned food technique; conditions: Agroathelia rolfsii; read-out: ED50 (the source's name); summary of the method: as §2

Compound	inhibition at 62.5 µg/mL [1]	inhibition at 250 µg/mL [2]	inhibition at 125 µg/mL [3]	EC50 [4]	inhibition at 250 µg/mL [5]	inhibition at 62.5 µg/mL [6]	inhibition at 125 µg/mL [7]	inhibition at 125 µg/mL [8]	EC50 [9]	inhibition at 250 µg/mL [10]	inhibition at 125 µg/mL [11]	inhibition at 125 µg/mL [12]	inhibition at 250 µg/mL [13]	inhibition at 62.5 µg/mL [14]	EC50 [15]	EC50 [16]	inhibition at 250 µg/mL [17]	inhibition at 125 µg/mL [18]	inhibition at 62.5 µg/mL [19]	inhibition at 250 µg/mL [20]	also measured
COc1cc(C)c(C(=O)O)c(O)c1C	50%	79.3%	46.5%	73.8 µg/mL (≈ 376 µM)	53%	23.7%	56.4%	44.3%	74.5 µg/mL (≈ 380 µM)	68%	61.4%	67.7%	82%	28.4%	71.1 µg/mL (≈ 362 µM)	106 µg/mL (≈ 541 µM)	58%	70.6%	39.4%	83.8%	EC50 [21]: 50.6 µg/mL (≈ 258 µM); inhibition at 62.5 µg/mL [22]: 28.4%; inhibition at 62.5 µg/mL [23]: 33%; EC50 [24]: 116 µg/mL (≈ 589 µM)
CC(=O)C1=C(O)C=C2Oc3c(C)c(O)c(C(C)=O)c(O)c3C2(C)C1=O (racemic) [(+/-)-ISOUSNIC ACID]	35.2%	75.4%	63.3%	71 µg/mL (≈ 206 µM)	84%	33.4%	69.1%	66.1%	70.4 µg/mL (≈ 204 µM)	87.2%	66.2%	53.2%	86.4%	32.8%	62.3 µg/mL (≈ 181 µM)	70.9 µg/mL (≈ 206 µM)	81%	73.1%	29.3%	72.1%	EC50 [21]: 64.6 µg/mL (≈ 188 µM); inhibition at 62.5 µg/mL [22]: 46.1%; inhibition at 62.5 µg/mL [23]: 35.1%; EC50 [24]: 69.6 µg/mL (≈ 202 µM)
C=C1C(=O)OC(CCCCCCCCCCCCC)C1C(=O)O (racemic) [(+/-)-Protolichesterinic acid]	67%	80.3%	78%	16.1 µg/mL (≈ 49.5 µM)	90%	44.3%	50%	72.2%	77.6 µg/mL (≈ 239 µM)	89.3%	90%	72.3%	83.3%	39.3%	57.1 µg/mL (≈ 176 µM)	55.7 µg/mL (≈ 172 µM)	90.3%	77%	28.3%	100%	EC50 [21]: 23.1 µg/mL (≈ 71.2 µM); inhibition at 62.5 µg/mL [22]: 44.3%; inhibition at 62.5 µg/mL [23]: 78.3%; EC50 [24]: 61.4 µg/mL (≈ 189 µM)
COC(=O)c1c(C)cc(OC(=O)c2c(C)cc(O)c(C=O)c2O)c(C)c1O [ATRANORIN]	40%	60.3%	81.3%	44.8 µg/mL (≈ 120 µM)	100%	50%	67.7%	89.7%	58.8 µg/mL (≈ 157 µM)	80%	78%	43%	81.3%	67.3%	105 µg/mL (≈ 280 µM)	50.3 µg/mL (≈ 134 µM)	90%	62%	44.3%	89.7%	EC50 [21]: 64.6 µg/mL (≈ 173 µM); inhibition at 62.5 µg/mL [22]: 22%; inhibition at 62.5 µg/mL [23]: 56.3%; EC50 [24]: 39.7 µg/mL (≈ 106 µM)
COC(=O)c1c(C)cc(O)c(C)c1O [ATRARIC ACID]	46%	88.3%	50%	57 µg/mL (≈ 290 µM)	74.3%	26.7%	50.3%	50%	77.2 µg/mL (≈ 394 µM)	90.3%	72.3%	50%	80.3%	33%	81.5 µg/mL (≈ 415 µM)	82.3 µg/mL (≈ 420 µM)	80.5%	67%	28.3%	89.3%	EC50 [21]: 57.5 µg/mL (≈ 293 µM); inhibition at 62.5 µg/mL [22]: 22.3%; inhibition at 62.5 µg/mL [23]: 44%; EC50 [24]: 80.2 µg/mL (≈ 409 µM)
COc1cc(C)c(C(=O)Oc2cc(C)c(C(=O)O)c(O)c2C)c(O)c1C=O [BAEOMYCESIC ACID]	33.4%	44.4%	47.1%	144 µg/mL (≈ 383 µM)	72.4%	33.5%	28.4%	44.4%	150 µg/mL (≈ 400 µM)	49.1%	38.2%	29.3%	81.6%	32.2%	149 µg/mL (≈ 398 µM)	110 µg/mL (≈ 293 µM)	57.9%	61.4%	17.1%	77.1%	EC50 [21]: 71.3 µg/mL (≈ 190 µM); inhibition at 62.5 µg/mL [22]: 11.4%; inhibition at 62.5 µg/mL [23]: 18.3%; EC50 [24]: 86.7 µg/mL (≈ 231 µM)
CCOC(=O)c1c(C)cc(O)c(C=O)c1O [ETHYL HEMATOMMATE]	15.3%	50.4%	13.5%	128 µg/mL (≈ 573 µM)	61%	6.4%	42.8%	47.5%	117 µg/mL (≈ 523 µM)	53.4%	26.3%	32.6%	55.5%	28.4%	133 µg/mL (≈ 592 µM)	250 µg/mL (≈ 1120 µM)	27.4%	33.5%	27.4%	56.5%	EC50 [21]: 125 µg/mL (≈ 557 µM); inhibition at 62.5 µg/mL [22]: 13.1%; inhibition at 62.5 µg/mL [23]: 15.1%; EC50 [24]: 99 µg/mL (≈ 441 µM)
COc1cc(C)c2c(=O)c3c(O)cc(OC)cc3oc2c1 [LICHEXANTHONE]	19.6%	42.7%	24.5%	149 µg/mL (≈ 520 µM)	37.3%	20.3%	30.3%	23.2%	134 µg/mL (≈ 467 µM)	50%	28.4%	23.4%	41%	16.7%	174 µg/mL (≈ 608 µM)	151 µg/mL (≈ 528 µM)	53.3%	29.4%	11.4%	42%	EC50 [21]: 202 µg/mL (≈ 707 µM); inhibition at 62.5 µg/mL [22]: 13%; inhibition at 62.5 µg/mL [23]: 9.03%; EC50 [24]: 273 µg/mL (≈ 955 µM)
COC(=O)c1c(C)cc(O)c(C=O)c1O [METHYL HAEMATOMMATE]	50.6%	69.3%	50.5%	88.2 µg/mL (≈ 420 µM)	89.2%	46.5%	61.4%	66.6%	52.9 µg/mL (≈ 252 µM)	78.2%	47.3%	46.4%	81.7%	44.2%	90.6 µg/mL (≈ 431 µM)	71.2 µg/mL (≈ 339 µM)	67.3%	72.6%	53.1%	71.3%	EC50 [21]: 50.5 µg/mL (≈ 240 µM); inhibition at 62.5 µg/mL [22]: 24.4%; inhibition at 62.5 µg/mL [23]: 34%; EC50 [24]: 60.3 µg/mL (≈ 287 µM)
CCOC(=O)c1c(C)cc(O)cc1O [ORSELLINIC ACID, ETHYL ESTER]	44.4%	83.3%	32.5%	72.5 µg/mL (≈ 370 µM)	78%	17.3%	28%	50.5%	114 µg/mL (≈ 580 µM)	67.2%	61.2%	50.4%	90.4%	28.3%	86.9 µg/mL (≈ 443 µM)	98.2 µg/mL (≈ 501 µM)	79.4%	68.1%	16.4%	91.4%	EC50 [21]: 58.3 µg/mL (≈ 297 µM); inhibition at 62.5 µg/mL [22]: 18.5%; inhibition at 62.5 µg/mL [23]: 28.3%; EC50 [24]: 82.7 µg/mL (≈ 421 µM)
